From publication PMC5224883 (Chemistry (Weinheim an der Bergstrasse, Germany), 2016)

Legend:
CXCR4 = CXCR4 (Homo sapiens, UniProt P61073); test: Chemokine-induced calcium signalling assay; assay type: cell-based; details: read-out: Ca^2+ flux IC50 CXCR4; CXCR4-positive U87 cell line, CXCL12 (SDF-1) induced Ca^2+ signalling, triplicate average
[1] = Cyclic voltammetry of copper acetate complexes; assay type: physicochemical; details: 1 mM in acetonitrile, 0.1 M TBAPF6, 200 mV/s, vs SHE
Method in brief: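 Working electrode was a Pt button, with a Pt-wire counter electrode and an Ag-wire pseudo-reference electrode. Tests were run under N2. Potentials were referenced to SHE using ferrocene as an internal standard (+0.400 V versus SHE). Samples were Cu2+ acetate complexes.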

Chain of CXCR4 (P61073 whole entry): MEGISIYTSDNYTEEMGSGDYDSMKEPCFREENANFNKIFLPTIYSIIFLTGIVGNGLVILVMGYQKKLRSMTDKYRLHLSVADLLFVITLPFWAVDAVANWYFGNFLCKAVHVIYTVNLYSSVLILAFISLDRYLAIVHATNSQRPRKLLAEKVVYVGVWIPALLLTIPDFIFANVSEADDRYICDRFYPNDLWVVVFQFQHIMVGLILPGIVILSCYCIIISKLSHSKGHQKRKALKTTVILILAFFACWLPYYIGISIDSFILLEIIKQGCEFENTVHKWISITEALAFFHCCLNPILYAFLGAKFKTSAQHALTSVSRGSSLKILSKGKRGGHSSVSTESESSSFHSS

- IC50 (CXCR4): 156 nM
- Eox (Cu^2+/3+) [1]: +1.516 V
- Ered (Cu^2+/+) [1]: −0.641 V
- Eox (^Cu+/2+) ([1]; return oxidation): −0.156 V
SMILES: CC(=O)[O-].[Cu+2].c1ccc(CN2CCCN3CCN(CCCN(Cc4ccccc4)CC3)CC2)cc1 [[Cu5(OAc)]^+]
